Common to all, as to assay type: functional, cell-based
Assay [1] concerns CCRF-CEM. The assay is described as follows: Cytotoxicity against human CEM cells after 3 days by MTT assay. The following applies: 72 h. The method, boiled down:
(§1)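 Suspension cells were kept in RPMI1640 with 10% FBS and seeded at 0.5×10^6 cells/100 μL without preincubation. Fresh medium holding 0.39–25 μg/mL drug was added, and cells were exposed for 3 days. MTT in serum-free medium was then given for 3 h at 37 °C, the formazan dissolved in DMSO, and absorbance read at 550 nm.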
On the technique in general: Tetrazolium dyes change colour on reduction, which living cells bring about.

In assay [2] the test system is SW1573. The assay is described as follows: Cytotoxicity against human SW1573 cells after 3 days by MTT assay. As to conditions: SW1573, 72 h. The method, boiled down: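 Adherent cells were grown in RPMI1640 with 10% FBS, plated at 0.2×10^5 cells/100 μL, and left 24 h to attach. Drug in fresh medium was applied at 0.39–25 μg/mL for 3 days. Viability was by MTT in serum-free medium for 3 h at 37 °C, with DMSO solubilization and absorbance at 550 nm.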

The subject of assay [3] is HL-60. The assay is described as follows: Cytotoxicity against human HL60 cells after 3 days by MTT assay. The following applies: HL-60, 72 h. The method, boiled down: as §1

Values after ≈ are worked out from the molar mass of the structure shown.

With `CC(=O)Oc1c(-c2c3c(c4ccccc4c2OC(C)=O)OC(C)(C)C=C3)c2c(c3ccccc13)OC(C)(C)C=C2`, the IC50 in assay [1], in assay [2] and in assay [3] was greater than 10 µg/mL throughout.

As for `O=c1cc(-c2ccc(O)c(O)c2)oc2cc(O[C@@H]3O[C@H](CO)[C@@H](O)[C@H](O)[C@H]3O)cc(O)c12` [GALUTEOLIN], the IC50 in assay [1], in assay [2] and in assay [3] was greater than 10 µg/mL each time.

For the molecule `COc1cc([C@H]2c3cc(O)c(OC)cc3C[C@@H](CO)[C@@H]2CO)ccc1O` [ISOLARICIRESINOL], the IC50 in assay [1], in assay [2] and in assay [3] was greater than 10 µg/mL throughout.

With `COc1cc2c(c3ccccc13)OC(C)(C)C=C2` [LAPACHENOL], the IC50 in assay [1], in assay [2] and in assay [3] was greater than 10 µg/mL in each case.

As for `CC1=C[C@H]2C3=C(C(=O)c4ccccc4C3=O)[C@]3(O)c4ccccc4C(=O)[C@@]2(/C=C/C(C)(C)O)[C@H]3C1` [LIPPSIDOQUINONE], the 50% inhibitory concentration (IC50) in assay [1] stood at 2.58 µg/mL (≈ 5.53 µM); in assay [3], 2.38 µg/mL (≈ 5.1 µM).

On to `O=c1cc(-c2ccc(O)c(O)c2)oc2cc(O)cc(O)c12` [LUTEOLIN], for which the IC50 in assay [1], in assay [2] and in assay [3] was greater than 10 µg/mL in each case.

For `O=c1c(O)c(-c2ccc(O)c(O)c2)oc2cc(O)cc(O)c12` [QUERCETIN], the IC50 in assay [1], in assay [2] and in assay [3] was greater than 10 µg/mL in each case.

In the case of `O=C1c2c(O)cc(O)cc2OC(c2ccc(O)c(O)c2)C1O` (stereo unspecified) [TAXIFOLIN], the half-inhibitory concentration (IC50) in assay [1], in assay [2] and in assay [3] was greater than 10 µg/mL each time.

Take `CC(C)=CC1Oc2c(c3c(c4ccccc24)OC(C)(C)C=C3)C2=C1C(=O)c1ccccc1C2=O` (stereo unspecified) [TECOMAQUINONE]: the IC50 in assay [1], in assay [2] and in assay [3] was greater than 10 µg/mL in each case.

With `Cc1ccc2c(c1)C(=O)c1ccccc1C2=O` [TECTOQUINONE], the half-inhibitory concentration (IC50) in assay [1], in assay [2] and in assay [3] was greater than 10 µg/mL in each case.

On to `CC1(C)C=Cc2c(-c3c4c(c5ccccc5c3O)OC(C)(C)C=C4)c(O)c3ccccc3c2O1` [tectol], for which the IC50 in assay [1] came to 0.78 µg/mL (≈ 1.73 µM); in assay [3], 1.79 µg/mL (≈ 3.97 µM).

As a reminder, the IC50 is the concentration that gives 50% inhibition. The low end stands for higher potency, the high end for lower potency.
